Laboratory results published in ChEMBL document CHEMBL5356937, “Dual FLT3/haspin kinase inhibitor based on 3H-pyrazolo[4,3-f]quinoline scaffold with activities against acute myeloid leukemia” (RSC Med Chem, 2023).
Activity calls are given as the source filed them. The calls are words filed in the database; no cut-off is given here.

Legend:
[1] = biological target: T1, Serine/threonine-protein kinase haspin (Homo sapiens) (UniProt Q8TF76); assay: Inhibition of haspin (unknown origin) at 50 nM by ADP Glo kinase assay relative to control
T1 sequence (whole entry): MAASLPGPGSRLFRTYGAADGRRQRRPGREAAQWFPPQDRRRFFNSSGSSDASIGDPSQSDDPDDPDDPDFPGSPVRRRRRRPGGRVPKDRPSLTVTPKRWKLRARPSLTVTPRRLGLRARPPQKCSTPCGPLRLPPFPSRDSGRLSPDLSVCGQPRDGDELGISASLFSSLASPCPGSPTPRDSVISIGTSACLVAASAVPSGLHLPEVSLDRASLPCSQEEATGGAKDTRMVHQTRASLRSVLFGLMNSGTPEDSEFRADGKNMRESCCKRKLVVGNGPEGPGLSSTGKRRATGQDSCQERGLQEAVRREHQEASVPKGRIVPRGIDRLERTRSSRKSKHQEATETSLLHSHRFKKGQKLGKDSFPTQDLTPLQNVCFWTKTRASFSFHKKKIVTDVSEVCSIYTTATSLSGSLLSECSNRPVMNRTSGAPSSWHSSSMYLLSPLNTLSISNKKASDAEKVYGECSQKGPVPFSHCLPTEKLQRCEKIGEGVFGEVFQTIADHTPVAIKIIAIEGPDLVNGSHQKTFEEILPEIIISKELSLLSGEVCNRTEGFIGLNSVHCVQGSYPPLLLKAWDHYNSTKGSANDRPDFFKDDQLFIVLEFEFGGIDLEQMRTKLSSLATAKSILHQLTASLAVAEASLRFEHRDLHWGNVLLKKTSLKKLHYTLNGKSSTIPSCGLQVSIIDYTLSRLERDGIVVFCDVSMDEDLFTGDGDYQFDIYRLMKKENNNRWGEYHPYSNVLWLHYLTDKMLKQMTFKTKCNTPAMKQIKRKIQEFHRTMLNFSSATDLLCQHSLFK
In short: (§1)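 In-house ADP-Glo assay: 9 ng/µL kinase, 10 µM ATP, 20 µM peptide substrate, 50 nM inhibitor in 25 mM MOPS pH 7.2, 12.5 mM β-glycerophosphate, 25 mM MgCl2, 2 mM EDTA, 0.2 mM DTT, 40 µg/mL BSA. Incubated 3 h, quenched with GLO reagent 40 min, detection reagent 1 h, luminescence read. Percent inhibition, mean of triplicates.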

[2] = biological target: Receptor-type tyrosine-protein kinase FLT3 (Homo sapiens) (UniProt P36888); assay: Inhibition of FLT3 (unknown origin) at 50 nM by ADP Glo kinase assay relative to control; in short: as §1
MOLM-14 [3] = assay: Anticancer activity against human MOLM-14 cells assessed as cell growth inhibition at 50 nM incubated for 72 hrs by CellTiter-Blue Cell Viability Assay relative to control; type: functional
In short: (§2)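 Cells plated at 5000/well in RPMI with 10% FBS and penicillin-streptomycin, incubated 24 h at 37 °C, 5% CO2, then exposed to 50 nM compound for 72 h. Viability read by CellTiter-Blue, absorbance at 570 nm 3 h after addition; vehicle and cell-free controls included. Percent growth inhibition given as mean of triplicates.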

MV4-11 [4] = assay: Anticancer activity against human MV4-11 cells assessed as cell growth inhibition at 50 nM incubated for 72 hrs by CellTiter-Blue Cell Viability Assay relative to control; type: functional; in short: as §2
[5] = biological target: Receptor-type tyrosine-protein kinase FLT3 (Homo sapiens, UniProt P36888, ITD); assay: Inhibition of FLT3 ITD mutant (unknown origin)
[6] = biological target: Receptor-type tyrosine-protein kinase FLT3 (Homo sapiens, UniProt P36888, D835Y); assay: Inhibition of FLT3 D835Y mutant (unknown origin)
[7] = biological target: Receptor-type tyrosine-protein kinase FLT3 (Homo sapiens) (UniProt P36888); assay: Inhibition of FLT3 in human MOLM-14 cells assessed as reduction in phosphorylation of FLT3 at 5 to 100 nM incubated for 2 hrs by immunoblotting; type: cell-based; conditions: dose 5-100 nM
In short: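 MOLM-14 cells exposed to compound at 5, 20 or 100 nM for 2 h, lysed, protein normalized to BSA standard; SDS-PAGE, nitrocellulose transfer, overnight primary antibody, 2 h peroxidase secondary, chemiluminescent detection by CCD. Phospho-FLT3 bands normalized to actin; means of triplicates, SD.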

MOLM-14 [8] = assay: Anticancer activity against human MOLM-14 cells assessed as reduction in cell proliferation incubated for 72 hrs CellTiter-Blue Cell Viability Assay; type: functional
In short: (§3)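 Cells grown in RPMI + 10% FBS + penicillin-streptomycin, seeded 5000 per well, left 24 h at 37 °C, 5% CO2, then given graded compound concentrations for 72 h. CellTiter-Blue viability read as absorbance at 570 nm after 3 h; vehicle and cell-free controls. Nonlinear regression gave GI50; points are means of triplicates, confirmed by two scientists on separate days.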

MOLM-14 [9] = assay: Anticancer activity against human MOLM-14 cells expressing FLT3 D835Y mutant assessed as reduction in cell proliferation incubated for 72 hrs CellTiter-Blue Cell Viability Assay; type: functional; in short: as §3
MOLM-14 [10] = assay: Anticancer activity against human MOLM-14 cells expressing FLT3 F691L mutant assessed as reduction in cell proliferation incubated for 72 hrs CellTiter-Blue Cell Viability Assay; type: functional; in short: as §3
MV4-11 [11] = assay: Anticancer activity against human MV4-11 cells assessed as reduction in cell proliferation incubated for 72 hrs CellTiter-Blue Cell Viability Assay; type: functional; in short: as §3
DNA = assay: Binding affinity to DNA (unknown origin) assessed as DNA intercalation; type: nucleic-acid assay; conditions: Homo sapiens
[12] = biological target: T1, Serine/threonine-protein kinase haspin (Homo sapiens); assay: Inhibition of haspin in human MOLM-14 cells assessed as reduction in histone H3 phosphorylation at Thr3 at 20 nM incubated for 24 hrs by immunoblotting analysis

Row | Compound | inhibition [1] [%] | inhibition [2] [%] | Activity (MOLM-14 [3]) [%] | Activity (MV4-11 [4]) [%] | also measured
1 | O=C(NCc1nnn[nH]1)c1ccc(-c2nc3ccc4[nH]ncc4c3c3c2CCCC3)cc1 | 57 | 51 | 50 | 41 | –
2 | O=C(NCc1cc[nH]c1)c1ccc(-c2nc3ccc4[nH]ncc4c3c3c2CCCC3)cc1 | 41 | 46 | 39 | 28 | –
3 | O=C(NCc1ncc[nH]1)c1ccc(-c2nc3ccc4[nH]ncc4c3c3c2CCCC3)c(F)c1 | 53 | 88 | 87 | 79 | –
4 | O=C(NCc1c[nH]cn1)c1ccc(-c2nc3ccc4[nH]ncc4c3c3c2CCCC3)cc1 | 54 | 49 | 67 | 62 | –
5 | FC(F)(F)c1n[nH]cc1-c1nc2ccc3[nH]ncc3c2c2c1CCCC2 | 39 | 81 | 90 | 92 | –
6 | O=C(NCc1ncc[nH]1)c1ccc(-c2nc3ccc4[nH]ncc4c3c3c2CCCC3)cc1 | 77 | 76 | 84 | 80 | –
7 | O=C(NCc1nnc[nH]1)c1ccc(-c2nc3ccc4[nH]ncc4c3c3c2CCCC3)cc1 | 57 | 49 | 48 | 52 | –
8 | Cc1c[nH]c(CNC(=O)c2ccc(-c3nc4ccc5[nH]ncc5c4c4c3CCCC4)cc2)n1 | 97 | 94 | 96 | 94 | IC50 [5]: 0.121 nM; IC50 [6]: 0.024 nM; Activity [7]: Active; GI50 (MOLM-14 [8]): 22.4 nM; GI50 (MOLM-14 [9]): 4.3 nM; GI50 (MOLM-14 [10]): 2.2 nM; GI50 (MV4-11 [11]): 8.9 nM; Activity (DNA): inactive; inhibition [12]: Active
9 | O=C(NCc1nccs1)c1ccc(-c2nc3ccc4[nH]ncc4c3c3c2CCCC3)cc1 | 68 | 53 | 55 | 60 | –
10 | Cn1ccnc1CNC(=O)c1ccc(-c2nc3ccc4[nH]ncc4c3c3c2CCCC3)cc1 | 26 | 14 | 21 | 25 | –
11 | O=C(NCCn1ccnc1)c1ccc(-c2nc3ccc4[nH]ncc4c3c3c2CCCC3)cc1 | 33 | 31 | 42 | 35 | –
12 | O=C1c2c(O)ccc(O)c2C(=O)c2c(NCCNCCO)ccc(NCCNCCO)c21 | – | – | – | – | Activity (DNA): Active
13 | CCc1nc(C(N)=O)c(Nc2ccc(N3CCC(N4CCN(C)CC4)CC3)c(OC)c2)nc1NC1CCOCC1 [GILTERITINIB] | 11 | 93 | 87 | 91 | inhibition [12]: inactive
14 | O=C(NCc1ncc[nH]1)c1ccc(-c2nc3ccc4[nH]ncc4c3c3c2CCCC3)cc1F | 76 | 85 | 80 | 82 | –
15 | O=C(NCCc1ncc[nH]1)c1ccc(-c2nc3ccc4[nH]ncc4c3c3c2CCCC3)cc1 | 78 | 71 | 73 | 69 | –
